Measured values as given in ChEMBL document CHEMBL4368903, “Identification of GSK3186899/DDD853651 as a Preclinical Development Candidate for the Treatment of Visceral Leishmaniasis” (J Med Chem, 2019).
Converted amounts (≈) assume the structure as drawn. The source made the active and inactive calls. The rule behind the calls is not given here.

What was measured:
[1] = Toxicity in Crl:WI(Han) rat assessed as increase in CYP1A1 gene expression in liver at 100 to 1000 mg/kg/day, po via gavage for 7 days; assay type: organism-based; settings: in vivo, 168 h
Method in brief: (§1)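 Male Crl:WI(Han) rats given oral gavage daily for 7 days at 100, 300 and 1000 mg/kg/day. Clinical signs, macroscopic findings, clinical pathology versus controls, and a liver gene expression panel for hepatic toxicity mechanisms.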

Lymphoma cell line = test: Clastogenicity in mouse Lymphoma cells at 120 ug/ml; assay type: toxicity, cell-based
[2] = Toxicity in rabbit cardiac ventricular wedge assessed as QT shortening at 30 uM relative to control; assay type: tissue-based, Oryctolagus cuniculus, Cardiac ventricle
[3] = Toxicity in Crl:WI(Han) rat assessed as effect on life and clinical signs at 100 to 1000 mg/kg/day, po via gavage for 7 days; assay type: organism-based; settings: in vivo, 168 h; method in brief: as §1
[4] = Intrinsic clearance in human liver microsomes at 0.5 uM after 3 to 30 mins in presence of NADPH by UPLC-MS/MS analysis; assay type: ADME, Microsome
Method in brief: (§2)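 0.5 μM compound with female CD1 mouse or human liver microsomes, started with excess NADPH in 50 mM potassium phosphate pH 7.4. Aliquots at 0, 3, 6, 9, 15 and 30 min quenched in acetonitrile with internal standard. UPLC-MS/MS; rate constant from exponential decay of compound/IS ratio. Verapamil as positive control.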

[5] = Toxicity in Crl:WI(Han) rat assessed as effect on macro observations parameters at 100 to 1000 mg/kg/day, po via gavage for 7 days; assay type: organism-based; settings: in vivo, 168 h; method in brief: as §1
[6] = Intrinsic clearance in CD1 mouse liver microsomes at 0.5 uM after 3 to 30 mins in presence of NADPH by UPLC-MS/MS analysis; assay type: ADME, Microsome; method in brief: as §2
[7] = Toxicity in Crl:WI(Han) rat assessed as drug tolerability dose at 100 to 1000 mg/kg/day, po via gavage for 7 days; assay type: organism-based; settings: in vivo, read-out: Activity
Method in brief: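 Male Crl:WI(Han) rats dosed by oral gavage once daily in a 7-day repeat-dose study at 100, 300 and 1000 mg/kg/day. Tolerated doses judged from in-life and clinical signs, macroscopic observations, histopathology, clinical pathology and liver gene expression profiling versus controls.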

[8] = Therapeutic index, ratio of fCmax in conscious unrestrained telemetered Crl:WI(Han) rat at 300 mg/kg/day, po via gavage for 7 days measured on day 1 to fCmax in Leishmania donovani LV9 amastigotes infected BALB/c mouse at 25 mg/kg, po administered bid for 10 days measured on day 1; assay type: organism-based; settings: in vivo, read-out: TI
Method in brief: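 Index = free Cmax on day 1 of the rat cardiovascular study / free Cmax on day 1 of the mouse efficacy model. Rat arm: conscious, unrestrained, telemetered male CRL:WI(Han) rats given a single oral dose (up to 1000 mg/kg). Mouse arm: female BALB/c infected i.v. with L. donovani LV9 amastigotes, dosed orally twice daily from day 7 post-infection in 0.5% HPMC, 0.4% Tween 80, 0.5% benzyl alcohol.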

[9] = Cardiotoxicity in Crl:WI(Han) rat up to 1000 mg/kg, po via gavage; assay type: toxicity, organism-based; settings: in vivo
Method in brief: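 Conscious unrestrained telemetered male CRL:WI(Han) rats given a single oral dose of vehicle or test article up to 1000 mg/kg. Cardiovascular and electrocardiographic parameters monitored.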

Leishmania donovani [10] = test: Antileishmanial activity against Leishmania donovani LV9 amastigotes infected in BALB/c mouse assessed as suppression of parasite load within liver at 25 mg/kg, po administered bid for 10 days relative to control; assay type: functional
Method in brief: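 Female BALB/c mice, 5 per group, infected i.v. with about 2×10^7 L. donovani LV9 amastigotes harvested from infected hamster spleen. Oral dosing starts day 7 post-infection, in 0.5% HPMC/0.4% Tween 80/0.5% benzyl alcohol, or 10% DMSO/60% PEG400/30% water for the 5-day 50 mg/kg regimen. Dosing solutions made fresh daily. Killed day 14 (5-day) or 19 (10-day). Liver smears give LDU (amastigotes/500 nucleated cells × organ weight). Mean LDU compared with vehicle control gives % suppression.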

[11] = Toxicity in Crl:WI(Han) rat assessed as decrease in hemoglobin levels at 300 to 1000 mg/kg/day, po via gavage for 7 days; assay type: organism-based; settings: in vivo, 168 h
[12] = Toxicity in Crl:WI(Han) rat assessed as decrease in albumin levels at 300 mg/kg/day, po via gavage for 7 days; assay type: organism-based; settings: in vivo, 168 h
[13] = Kinetic aqueous solubility of the compound in phosphate buffer at pH 7.4 by CLND assay; assay type: physicochemical; settings: phosphate buffer, read-out: Kinetic_solubility
Method in brief: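 From 10 mM DMSO stock diluted 1:20 into pH 7.4 PBS, equilibrated 1 h at RT, filtered. Filtrate quantified by calibrated flow-injection CLND. Dynamic range 1–500 μM.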

[14] = Mutagenicity in Salmonella typhimurium at 1500 ug/plate by Ames test; assay type: toxicity; settings: salmonella enterica subsp. enterica serovar typhimurium
[15] = Toxicity in Crl:WI(Han) rat assessed as increase in triglycerides levels at 300 mg/kg/day, po via gavage for 7 days; assay type: organism-based; settings: in vivo, 168 h; method in brief: as §1
Cytochrome P450 3A4 = Cytochrome P450 3A4 (Homo sapiens, UniProt P08684); test: Inhibition of CYP3A4 in human liver microsomes using midazolam as substrate preincubated for 20 mins followed by substrate addition and measured after 5 mins by LC-MS/MS analysis; assay type: ADME
Chain of Cytochrome P450 3A4 (P08684 whole entry): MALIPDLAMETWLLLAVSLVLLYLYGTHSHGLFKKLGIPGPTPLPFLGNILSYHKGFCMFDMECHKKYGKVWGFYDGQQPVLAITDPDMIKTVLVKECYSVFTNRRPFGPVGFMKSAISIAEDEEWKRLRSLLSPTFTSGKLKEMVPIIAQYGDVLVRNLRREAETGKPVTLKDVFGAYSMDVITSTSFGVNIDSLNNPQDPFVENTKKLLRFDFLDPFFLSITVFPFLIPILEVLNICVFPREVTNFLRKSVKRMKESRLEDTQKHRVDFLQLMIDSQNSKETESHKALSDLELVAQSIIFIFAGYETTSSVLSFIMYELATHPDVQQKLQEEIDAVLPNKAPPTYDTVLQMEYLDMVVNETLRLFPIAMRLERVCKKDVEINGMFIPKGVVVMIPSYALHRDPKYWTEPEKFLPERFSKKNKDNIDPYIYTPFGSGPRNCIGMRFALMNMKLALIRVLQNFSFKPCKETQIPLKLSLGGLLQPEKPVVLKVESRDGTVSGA
Method in brief: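 Pooled human liver microsomes (final 0.1 mg/mL) with midazolam marker substrate, monitoring CYP3A4-specific metabolite. Test compound at eight concentrations, 0.1–100 μM, final organic ≤0.5%. Preincubated at 37 °C for 20 min, then substrate or cofactor added and incubated 5 min at 37 °C. Stopped with ice-cold acetonitrile; LC-MS/MS read-out gives pIC50.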

[16] = Toxicity in Crl:WI(Han) rat assessed as increase in ALP at 1000 mg/kg/day, po via gavage for 7 days; assay type: organism-based; settings: in vivo, 168 h; method in brief: as §1
[17] = Toxicity in Crl:WI(Han) rat assessed as decrease in HCT levels at 300 to 1000 mg/kg/day, po via gavage for 7 days; assay type: organism-based; settings: in vivo, 168 h
[18] = Toxicity in Crl:WI(Han) rat assessed as increase in plasma glucose levels at 1000 mg/kg/day, po via gavage for 7 days; assay type: organism-based; settings: in vivo, 168 h; method in brief: as §1
[19] = Ratio of AUC (0 to 24 hrs) in conscious unrestrained telemetered Crl:WI(Han) rat at 300 mg/kg/day, po via gavage for 7 days measured on day 7 to AUC (0 to 24 hrs) in Leishmania donovani LV9 amastigotes infected BALB/c mouse at 25 mg/kg, po administered bid for 10 days measured on day 10; assay type: ADME, organism-based; settings: in vivo, read-out: TI
Method in brief: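 Index = AUC0–24 on day 7 of the rat study / AUC0–24 on day 10 of the mouse efficacy model. Rat arm: male Crl:WI(Han) rats, oral gavage once daily for 7 days at 100, 300 or 1000 mg/kg/day. Mouse arm: female BALB/c infected i.v. with ~2×10^7 L. donovani LV9 amastigotes, dosed orally twice daily for 10 days from day 7 post-infection in 0.5% HPMC, 0.4% Tween 80, 0.5% benzyl alcohol.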

[20] = Solubility of compound in fasted simulated intestinal fluid at 1 mg after 4 hrs by HPLC-UV analysis; assay type: physicochemical; settings: fasted simulated intestinal fluid
Method in brief: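 1 mg solid shaken in 1 mL FaSSIF (3 mM sodium taurocholate, 0.75 mM lecithin, phosphate buffer pH 6.5) at 900 rpm for 4 h at room temperature, then filtered. Supernatant quantified by HPLC-UV against single-point DMSO calibration. Range 1–1000 μg/mL.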

[21] = Toxicity in Crl:WI(Han) rat assessed as decrease in total protein levels at 300 mg/kg/day, po via gavage for 7 days; assay type: organism-based; settings: in vivo, 168 h
Leishmania donovani [22] = test: Antileishmanial activity against Leishmania donovani […] in human THP1 cells by intramacrophage assay; assay type: functional, organism-based; settings: Leishmania donovani, THP-1
[23] = Toxicity in Crl:WI(Han) rat assessed as effect on liver gene expression in liver at 100 to 1000 mg/kg/day, po via gavage for 7 days; assay type: organism-based; settings: in vivo, 168 h; method in brief: as §1
[24] = molecular target: Cyclin-dependent kinase 2 (Homo sapiens) (UniProt P24941); test: Inhibition of human CDK2 by kinobeads-based assay
[25] = Toxicity in Crl:WI(Han) rat assessed as decrease in calcium levels at 1000 mg/kg/day, po via gavage for 7 days; assay type: organism-based; settings: in vivo, 168 h
[26] = molecular target: Voltage-gated inwardly rectifying potassium channel KCNH2 (Homo sapiens, UniProt Q12809); test: Inhibition of human ERG by patch clamp assay
Chain of Voltage-gated inwardly rectifying potassium channel KCNH2 (Q12809 whole entry): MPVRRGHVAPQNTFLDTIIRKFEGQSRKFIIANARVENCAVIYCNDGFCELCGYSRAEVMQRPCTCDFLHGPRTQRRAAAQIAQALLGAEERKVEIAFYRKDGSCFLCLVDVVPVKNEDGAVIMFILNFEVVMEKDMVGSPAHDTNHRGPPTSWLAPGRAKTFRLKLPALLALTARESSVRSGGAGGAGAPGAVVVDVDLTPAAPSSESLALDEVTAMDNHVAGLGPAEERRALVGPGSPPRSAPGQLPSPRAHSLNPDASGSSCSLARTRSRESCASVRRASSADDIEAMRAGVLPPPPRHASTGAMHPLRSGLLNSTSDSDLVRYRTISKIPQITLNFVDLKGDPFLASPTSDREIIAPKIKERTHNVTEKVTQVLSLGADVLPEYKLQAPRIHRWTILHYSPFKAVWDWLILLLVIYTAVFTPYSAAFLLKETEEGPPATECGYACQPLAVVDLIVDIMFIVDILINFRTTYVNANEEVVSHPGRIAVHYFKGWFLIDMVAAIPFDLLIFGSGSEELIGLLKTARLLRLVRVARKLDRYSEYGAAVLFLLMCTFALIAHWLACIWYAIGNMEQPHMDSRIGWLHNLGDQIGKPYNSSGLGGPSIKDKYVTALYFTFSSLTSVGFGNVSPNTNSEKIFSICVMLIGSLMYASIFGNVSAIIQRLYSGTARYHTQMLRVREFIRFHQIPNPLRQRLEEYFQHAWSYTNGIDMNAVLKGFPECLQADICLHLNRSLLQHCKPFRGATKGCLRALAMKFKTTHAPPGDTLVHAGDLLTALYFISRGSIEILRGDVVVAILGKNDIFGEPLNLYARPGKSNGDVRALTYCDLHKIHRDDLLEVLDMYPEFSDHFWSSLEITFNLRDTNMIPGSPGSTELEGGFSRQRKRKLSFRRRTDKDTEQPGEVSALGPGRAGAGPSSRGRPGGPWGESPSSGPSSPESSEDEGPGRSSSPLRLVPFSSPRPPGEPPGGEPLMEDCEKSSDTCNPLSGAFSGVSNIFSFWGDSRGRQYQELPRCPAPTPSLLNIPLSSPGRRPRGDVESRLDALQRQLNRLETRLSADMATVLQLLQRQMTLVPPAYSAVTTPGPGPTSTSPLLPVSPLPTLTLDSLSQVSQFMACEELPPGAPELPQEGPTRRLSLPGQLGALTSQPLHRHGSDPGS

[27] = Toxicity in Crl:WI(Han) rat assessed as decrease in RBC levels at 300 to 1000 mg/kg/day, po via gavage for 7 days; assay type: organism-based; settings: in vivo, 168 h

For `C[C@H]1CN(c2n[nH]c3nc(N[C@H]4CC[C@H](NS(=O)(=O)CCC(F)(F)F)CC4)ncc23)CCO1` [GSK-3186899], the Activity [1] was “Non-Toxic”, the Activity (Lymphoma cell line) was “Non-Toxic” and the Activity [2] was 8.9%. For the same molecule, the Activity [3] was “Non-Toxic”, the CLH [4] was 0.7 mL/min/g and the Activity [5] was “Non-Toxic”. It also gave a CLH [6] of less than 0.5 mL/min/g, an MTD at 168 h [7] of 100 to 1000 mg/kg and a selectivity ratio [8] of 3. For the same molecule, the Activity [9] was “Non-Toxic”, the Activity (Leishmania donovani [10]) was greater than 95% and the Activity [11] was “Toxic”. For the same molecule, the Activity [12] was “Toxic”, the solubility kinetic [13] was 99 µM (≈ 48.7 µg/mL) and the Activity [14] was “Non-Toxic”. For the same molecule, the Activity [15] was “Toxic”, the IC50 (Cytochrome P450 3A4) was greater than 39.8 µM and the Activity [16] was “Toxic”. For the same molecule, the Activity [17] was “Toxic”, the Activity [18] was “Toxic” and the selectivity ratio [19] was 13. The solubility at 4 h [20] was 17 to 64 µg/mL (≈ 34.6 to 130 µM), the Activity [21] was “Toxic” and the EC50 (Leishmania donovani [22]) was 1.26 µM. For the same molecule, the Activity [23] was “Non-Toxic”, the inhibition [24] was “inactive” and the Activity [25] was “Toxic”. For the same molecule, the IC50 [26] was greater than 30 µM and the Activity [27] was “Toxic”.
